Measurements reported in ChEMBL document CHEMBL2040743, “Pipestelides A-C: cyclodepsipeptides from the Pacific marine sponge Pipestela candelabra” (J Nat Prod, 2012).
pIC50: −log10 of the molar value.

What was measured:
[1] = system: KB; assay: Inhibition of cell proliferation of human KB cells at 10 uM after 72 hrs by CellTiter assay; assay type: functional
In short: (§1)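 KB cells from NCI grown in D-MEM with 10% fetal calf serum and antibiotics under 5% CO2. 600 cells/well, compound in DMSO added 24 h after seeding (1% DMSO final), exposure 72 h. MTS reagent for 3 h at 37 °C, A490. % inhibition = (1 − OD treated/OD DMSO control) × 100, mean ± SE of triplicates.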

[2] = system: KB; assay: Inhibition of cell proliferation of human KB cells at 1 uM after 72 hrs by CellTiter 96 assay; assay type: functional; in short: as §1
[3] = system: KB; assay: Growth inhibition of human KB cells after 72 hrs by CellTiter 96 assay; assay type: functional, cell-based
In short: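 NCI KB cells in D-MEM with 10% fetal calf serum and antibiotics, 5% CO2. 600 cells/well, dosed 24 h after plating from DMSO stocks, 1% DMSO final. Tested from 5 nM to 100 μM for 72 h, then 3 h at 37 °C with MTS reagent and A490 read. IC50 taken from separate duplicate experiments, values given individually.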

| Structure (SMILES) | inhibition at 10 µM [1] | inhibition at 1 µM [2] | pIC50 [3] |
| --- | --- | --- | --- |
| C=C1C[C@H](C)C(=O)N[C@@H](C)C(=O)N(C)[C@H](Cc2c(Br)[nH]c3ccccc23)C(=O)N[C@@H](c2ccc(O)cc2)CC(=O)O[C@@H](C)C[C@@H](C)[C@@H]1O [JASPLAKINOLIDE CB] | 100% | 75% | – |
| C=C1C[C@H](C)C(=O)N[C@@H](C)C(=O)N(C)[C@H](Cc2c(Br)[nH]c3ccccc23)C(=O)N[C@@H](c2ccc(O)cc2)CC(=O)O[C@@H](C)C[C@@H](C)[C@H]1O [JASPLAKINOLIDE CA] | 80% | 0% | – |
| C/C1=C\[C@H](C)C[C@H](C)OC(=O)C[C@H](c2ccc(O)cc2)NC(=O)[C@@H](Cc2c(Br)[nH]c3ccccc23)N(C)C(=O)[C@H](C)NC(=O)[C@@H](C)C1O (stereo partly drawn) [JASPAMIDE K] | 100% | 100% | 5.47 |
| C/C1=C\[C@H](C)C[C@H](C)OC(=O)C[C@H](c2ccc(O)cc2)NC(=O)[C@@H](Cc2c(Br)[nH]c3ccccc23)N(C)C(=O)[C@H](CO)NC(=O)[C@@H](C)C1 [JASPAMIDE E] | 100% | 100% | 6.92 |
| C/C1=C\[C@H](C)C[C@H](C)OC(=O)C[C@H](c2ccc(O)cc2)NC(=O)[C@@H](Cc2c(Br)[nH]c3ccccc23)N(C)C(=O)[C@H](C)NC(=O)[C@@H](C)C1 [JASPAMIDE] | 100% | 99% | 7.89 |
| C/C1=C\[C@H](C)C[C@H](C)OC(=O)C[C@H](c2ccc(O)c(Br)c2)NC(=O)[C@@H](Cc2c(Br)[nH]c3ccccc23)N(C)C(=O)[C@H](C)NC(=O)[C@@H](C)C1 [PIPESTELIDE A] | 100% | 100% | 7.00 |
| CC[C@H]1NC(=O)[C@@H](C)C/C(C)=C/[C@H](C)C[C@H](C)OC(=O)C[C@H](c2ccc(O)cc2)NC(=O)[C@@H](Cc2c(Br)[nH]c3ccccc23)N(C)C1=O [JASPAMIDE D] | 100% | 100% | 8.36 |
| C/C(=C\[C@H](C)C[C@H](C)O)C[C@H](C)C(=O)N[C@@H](C)C(=O)N(C)[C@H](Cc1c(Br)[nH]c2ccccc12)C(=O)N[C@H](CC(=O)O)c1ccc(O)cc1 [JASPLAKINOLIDE Z1] | 30% | – | – |
| C=C1C[C@H](C)C(=O)N[C@@H](C)C(=O)N(C)[C@H](Cc2c(Br)[nH]c3ccccc23)C(=O)N[C@@H](c2ccc(O)cc2)CC(=O)O[C@@H](C)C[C@@H](C)C1=O [JASPLAKINOLIDE B] | 99% | 99% | 7.54 |
| C/C1=C/[C@H](C)C(=O)N[C@@H](C)C(=O)N(C)[C@H](Cc2c(Br)[nH]c3ccccc23)C(=O)N[C@@H](c2ccc(O)cc2)CC(=O)O[C@@H](C)C[C@@H](C)[C@H]1O [PIPESTELIDE B] | 100% | 0% | – |
| C[C@@H]1NC(=O)[C@@H](C)C/C(CO)=C/[C@H](C)C[C@H](C)OC(=O)C[C@H](c2ccc(O)cc2)NC(=O)[C@@H](Cc2c(Br)[nH]c3ccccc23)N(C)C1=O [JASPAMIDE L] | 99% | 100% | 6.67 |
